TDP2 inh = human TDP2 enzyme inhibitors, primary screen, biochemical, epi absorbance, recombinant enzyme; inhibition, % at 12.8 µM; 370,000 tested, 0.34% active; T5PNP hydrolysis, p-nitrophenol absorbance 415 nm; AID 720702, 2013;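 active means inhibition above the mean of all tested compounds plus 3 SD, set per campaign, cut at about 25% in these data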
Target sequence (O95551 whole entry, looked up): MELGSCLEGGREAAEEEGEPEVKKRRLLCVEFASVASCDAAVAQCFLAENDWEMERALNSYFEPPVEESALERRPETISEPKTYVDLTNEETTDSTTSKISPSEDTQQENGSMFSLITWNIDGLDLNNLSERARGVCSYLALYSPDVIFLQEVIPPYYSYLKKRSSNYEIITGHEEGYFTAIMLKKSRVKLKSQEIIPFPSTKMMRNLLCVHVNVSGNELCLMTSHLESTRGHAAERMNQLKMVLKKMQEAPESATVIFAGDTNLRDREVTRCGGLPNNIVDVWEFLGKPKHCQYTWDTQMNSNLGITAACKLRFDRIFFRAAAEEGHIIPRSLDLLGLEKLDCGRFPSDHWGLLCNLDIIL
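Test system: human TDP2 enzyme; Input: 120 nM TDP2 per well; Buffer or medium: Mg2+-containing Tris-HCl buffer, pH 7.5; Reagent: 5 mM T5PNP; Dosing: 12.8 µM single point, 1% DMSO; Incubation: reaction 2 h, 37 °C; Detection: p-Nitrophenol epi absorbance; Read-out: % inhibition relative to enzyme-containing and enzyme-free wells; Replicates: single well per compound.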
GSTO1 inh = inhibitors of recombinant GSTO1, primary screen, counter-screen for RBBP9 inhibitor project, biochemical, fluorescence polarization. AID 1974, 2009. Glutathione S-transferase omega-1 (Homo sapiens), P78417. activity-based probe fluorescence polarization. 300,000 tested, 1.1% active. inhibition, % at 5.96 µM;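 active means inhibition above the campaign mean inhibition plus 3 SD, cut at about 35% in these data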
Target sequence (P78417 whole entry, looked up): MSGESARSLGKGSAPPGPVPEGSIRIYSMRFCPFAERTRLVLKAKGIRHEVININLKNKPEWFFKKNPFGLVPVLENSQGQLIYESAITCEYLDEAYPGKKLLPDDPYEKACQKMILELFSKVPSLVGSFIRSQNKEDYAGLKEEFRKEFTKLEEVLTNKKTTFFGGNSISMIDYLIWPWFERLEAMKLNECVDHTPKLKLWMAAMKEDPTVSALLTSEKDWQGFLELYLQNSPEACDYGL
CTSL1 counter = Fasciola hepatica cathepsin L1 inhibitors, primary screen, counter-screen for PFM18AAP inhibitor project, biochemical, QFRET, fluorogenic peptide substrate; 300,000 tested, 0.49% active; inhibition, % at 5.96 µM; AID 1906, 2009; recombinant F. hepatica cathepsin L1, Z-Leu-Arg-MCA fluorescence;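 active means inhibition above the mean of all tested compounds plus 3 SD, set per screening campaign, cut at about 17% in these data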
PAD4 inh = human PAD4 inhibitors, primary screen, biochemical, fluorescence polarization, 1536-well format | Protein-arginine deiminase type-4 (Homo sapiens), Q9UM07 | recombinant PAD4, RCA probe fluorescence polarization | inhibition, % at 6.36 µM | 330,000 tested, 0.41% active | AID 485272, 2010;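 active means percent inhibition above a cutoff equal to the mean of all tested compounds plus 3 SD, cut at about 15% in these data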
TDP2 inh conf = human TDP2 enzyme inhibitors, retest, confirmation, biochemical, epi absorbance, recombinant enzyme; shares compounds with TDP2 inh; absorbance read-out; inhibition, % at 12.8 µM; 1,100 tested, 22% active; AID 743263, 2014; in the data active means inhibition above about 25%
Each line names hits and unclear results; the compound was inactive in the other large screens (follow-up assays come after a bar, where shown); ! = not active in a repeat. Compounds with a hit are over-represented: about 1.4% of the library has one in this group of screens.

O=C(NCc1ccc(Cl)cc1)C1CCCN(C(=O)c2ccc(Cl)cc2)C1 (stereo unspecified)	none (no result: GSTO1 inh, CTSL1 counter)
Cc1ccc(NCC(=O)N=Nc2c(O)[nH]c3ccc([N+](=O)[O-])cc23)cc1	none
CSC1=NC(=O)/C(=C\c2cccc3ccccc23)S1	TDP2 inh 25 | TDP2 inh conf inactive
COc1cccc(N(CC(=O)NC2CCCCC2)C(=O)CCC(=O)Nc2nccs2)c1	TDP2 inh 29 | TDP2 inh conf inactive
O=C1C(=O)c2cccnc2-c2ncccc21	TDP2 inh 104 (no result: GSTO1 inh, CTSL1 counter, PAD4 inh) | TDP2 inh conf 89
O=C(NCc1ccc2c(c1)OCO2)C(=O)NCC1OCCN1S(=O)(=O)c1ccc(Cl)cc1 (stereo unspecified)	TDP2 inh 37 | TDP2 inh conf inactive
Cc1c(Cc2ccccc2)c(=O)oc2cc(OCC(=O)NCC(O)c3ccccc3)ccc12 (stereo unspecified)	TDP2 inh 30 | TDP2 inh conf inactive
CC(c1ccccc1)N1C(=O)c2cccnc2C1=O (stereo unspecified)	none
COc1ccc(-c2[nH][nH]c(=O)c2NC(=O)c2ccc(C)cc2)cc1	TDP2 inh 25 (no result: GSTO1 inh, CTSL1 counter, PAD4 inh) | TDP2 inh conf 30
CC(C(=O)NC1CCCCCC1)c1ccc([N+](=O)[O-])cc1 (stereo unspecified)	TDP2 inh 25 | TDP2 inh conf inactive
COC(=O)Cc1nnn2c1[C@H](C)[C@H](c1cccc(OC)c1OC)OCC2	none (no result: GSTO1 inh, CTSL1 counter, PAD4 inh)
CCOc1cc(N2CCOCC2)c(OCC)cc1NC(=O)C(C)C	none
COc1ccc(/C=C2/C(=O)N(c3c(F)c(F)c(F)c(F)c3F)N=C2C)cc1	none
COc1cc2cncc(Cc3ccccc3)c2cc1O	none (no result: GSTO1 inh, CTSL1 counter, PAD4 inh)
CC(NC1=CC(=O)c2cccnc2C1=O)C(O)c1ccccc1 (stereo unspecified)	TDP2 inh 57 (no result: GSTO1 inh, CTSL1 counter, PAD4 inh) | TDP2 inh conf 71
CC(=O)N1C(=O)C2(C(C#N)=C(N)Oc3c2c(C)nn3-c2ccccc2)c2ccccc21 (stereo unspecified)	none
O=C1[C@H]2C[C@@]3(n4ccc5ccccc54)c4ccccc4N(S(=O)(=O)c4ccccc4)[C@H]3N2C(=O)CN1Cc1ccccc1	none (no result: GSTO1 inh, CTSL1 counter, PAD4 inh)
COc1cc(/C=C/c2[nH]c(=O)[nH]c(=O)c2[N+](=O)[O-])cc(OC)c1O	none (no result: GSTO1 inh, CTSL1 counter, PAD4 inh)
O=C(CCN1C(=O)/C(=C/c2ccco2)SC1=S)Nc1ccc(O)cc1C(=O)O	TDP2 inh 27 (no result: GSTO1 inh, CTSL1 counter, PAD4 inh) | TDP2 inh conf inactive
COc1ccc(CN(C)C(=O)C2CCCN(c3nc4ccccc4o3)C2)cc1 (stereo unspecified)	none (no result: GSTO1 inh, CTSL1 counter, PAD4 inh)
CC(=O)Nc1c(C)nn(-c2ccc([N+](=O)[O-])cc2)c1C	none
COc1cc(NS(=O)(=O)c2ccc(NC(=S)NC(=O)/C=C/c3ccco3)cc2)ncn1	TDP2 inh 36 (no result: GSTO1 inh, CTSL1 counter, PAD4 inh) | TDP2 inh conf 41
Cc1nn(-c2ccccc2)c(Cl)c1C1C(C#N)=C(N)Oc2c1c(C)nn2-c1ccccc1 (stereo unspecified)	TDP2 inh 27 | TDP2 inh conf inactive
COc1ccc(OCC(=O)NS(=O)(=O)c2ccccc2)cc1	TDP2 inh 29 | TDP2 inh conf inactive
Cc1ccc(S(=O)(=O)N(CC(=O)N2CCCCCC2)c2ccccc2)cc1	none
CC1(C(=O)NCC2CCOCC2)Cc2c(-c3cccc(C(F)(F)F)c3)ccnc2O1 (stereo unspecified)	none (no result: GSTO1 inh, CTSL1 counter, PAD4 inh)
COc1cc(CN2CCC(C(=O)N3CCN(c4ccccc4F)CC3)CC2)cc(OC)c1O	none
COc1ccc(NC(=O)c2ccc(-n3c(C)ccc3C)cc2)c(OC)c1	TDP2 inh 30 | TDP2 inh conf inactive
O=C(NCc1ccccc1)C1(C(=O)C2CC2)CC(c2ccccn2)=NO1 (stereo unspecified)	none (no result: GSTO1 inh, CTSL1 counter, PAD4 inh)
Cc1cc(NC(=O)CSc2nccn2C)n(-c2ccccc2)n1	TDP2 inh 26 | TDP2 inh conf inactive
COc1cccc(CNC(=O)Cn2c(=O)oc3ccccc32)c1OC	none
Oc1cncc(Cc2ccccc2)c1	TDP2 inh 25 | TDP2 inh conf inactive
O=C(c1cccc(S(=O)(=O)N2CCN(c3ccccc3)CC2)c1)N1CCN(c2ccccc2O)CC1	TDP2 inh 29 | TDP2 inh conf inactive
CCOc1cc(N2CCOCC2)c(OCC)cc1NC(=O)COC(=O)c1ccccc1OC(F)F	none (no result: GSTO1 inh, CTSL1 counter, PAD4 inh)
O=C(Nc1c(-c2ccccc2)[nH][nH]c1=O)c1ccc(Br)cc1	TDP2 inh 33 (no result: GSTO1 inh, CTSL1 counter, PAD4 inh) | TDP2 inh conf inactive
Cc1ccc(NC(=O)CSCc2cc(=O)n3ccsc3n2)c(C)c1	TDP2 inh 33 | TDP2 inh conf inactive
CCC(CO)Oc1cc(NC(=O)c2ccc(N)cc2)c2ncn(C(C)C)c2c1 (stereo unspecified)	TDP2 inh 37 (no result: GSTO1 inh, CTSL1 counter) | TDP2 inh conf 34
O=C(CCC(=O)NC1CCCCC1)NCc1ccc(F)cc1	TDP2 inh 48 | TDP2 inh conf inactive
Brc1cccc(OCCCNC2CCCC2)c1	TDP2 inh 26 | TDP2 inh conf inactive
Cc1ccc(NC(=O)CCc2c(C)nn(-c3ccc(N4CCCCC4)nn3)c2C)cc1	none
CCOc1ccc2nc(/N=C/c3c(C)[nH]n(-c4ccccc4)c3=O)sc2c1	TDP2 inh 35 | TDP2 inh conf inactive
O=C(Nc1c(-c2ccccc2)[nH][nH]c1=O)c1cccs1	TDP2 inh 42 (no result: GSTO1 inh, CTSL1 counter, PAD4 inh) | TDP2 inh conf inactive
CCCCCCCCNC(=O)C1CSCCS(=O)(=O)N1Cc1ccccc1 (stereo unspecified)	none (no result: GSTO1 inh, CTSL1 counter, PAD4 inh)
O=C(NCC1COc2ccccc2O1)c1ccc(NC(=O)c2c(Cl)cccc2Cl)cc1 (stereo unspecified)	none (no result: GSTO1 inh, CTSL1 counter, PAD4 inh)
Cc1nn(-c2ccccc2)c2c1C(c1c(C)[nH]c(C#N)c1C)C(C#N)=C(N)O2 (stereo unspecified)	TDP2 inh 35 | TDP2 inh conf inactive
O=C(N/N=C/c1c(F)cccc1Cl)C1CC1	TDP2 inh 63 | TDP2 inh conf inactive
COc1ccccc1C=NN=C(NN=Cc1ccccc1OC)NN=Cc1ccccc1OC	TDP2 inh 59 (no result: GSTO1 inh, CTSL1 counter, PAD4 inh) | TDP2 inh conf inactive
NC(=S)N/N=C\c1ccccc1OCc1ccccc1	none
C[c-]1[c-](C)[c-](C)[c-](C)[c-]1C.[Fe].c1cc2nccc(N3CCCC3)[c-]2c1 (stereo unspecified)	TDP2 inh 34 | TDP2 inh conf 26!
COC(=O)[C@@]12CCCCC=C1N(CCc1ccc(Cl)cc1)C(=O)[C@H]2CC(=O)NCc1cccc(C(F)(F)F)c1	none (no result: GSTO1 inh, CTSL1 counter, PAD4 inh)
O=C(NCc1ccco1)c1cc2ccccc2o1	none
COc1cc(Cc2nccc3cc(OC)c(OC)cc23)c(S(=O)(=O)O)cc1OC	TDP2 inh 41 | TDP2 inh conf inactive
Cc1ccc(-n2nc(C)c3c2OC(N)=C(C#N)C3c2ccccc2F)cc1 (stereo unspecified)	TDP2 inh 26 | TDP2 inh conf inactive
CCN(CC(=O)c1c(N)n(C)c(=O)n(C)c1=O)c1cccc2ccccc12	TDP2 inh 38 | TDP2 inh conf inactive
CC1(N2CCCCC2)C(=O)c2ccccc2C1=O	TDP2 inh 62 | TDP2 inh conf inactive
O=[N+]([O-])c1cccc(-c2ccc(/C=N/NC(=S)Nc3cccc(F)c3)o2)c1	none
CC(C)(C)N(Cc1cn(Cc2ccccc2)nn1)S(=O)(=O)c1ccc(N2CCCC2)cc1Br	none (no result: GSTO1 inh, CTSL1 counter, PAD4 inh)
